# Screens: PubChem BioAssay, Broad Institute
# The sample as a whole holds a higher share of hits than the screen did.
# GASC1 inh: KDM4C (human) demethylase inhibition. GST-KDM4C 2-372, H3K9me3 peptide, LANCE TR-FRET. 96,000 compounds, 0.15% hits. inhibition, % at 12.5 µM. Q9H3R0;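 active = mean replicate inhibition above about 25%, with at least 55% of replicates also reaching it, limit read from the data, passing the limit was not always enough; inconclusive = only one of those two conditions met; inactive = neither condition met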
# Target sequence (Q9H3R0 2-372 limits assumed): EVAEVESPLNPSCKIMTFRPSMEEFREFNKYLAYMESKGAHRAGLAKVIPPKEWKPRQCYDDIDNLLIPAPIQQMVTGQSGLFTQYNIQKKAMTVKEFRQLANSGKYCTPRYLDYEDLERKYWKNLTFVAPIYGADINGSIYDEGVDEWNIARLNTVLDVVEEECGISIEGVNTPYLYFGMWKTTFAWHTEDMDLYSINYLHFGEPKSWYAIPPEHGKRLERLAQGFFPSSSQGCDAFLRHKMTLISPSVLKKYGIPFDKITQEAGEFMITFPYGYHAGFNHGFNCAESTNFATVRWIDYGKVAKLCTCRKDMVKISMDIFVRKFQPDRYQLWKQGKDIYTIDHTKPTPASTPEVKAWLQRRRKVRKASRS
#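 System – N-terminal GST-fused human GASC-1 (KDM4C) fragment, residues 2-372 · Input – enzyme final amount 10 nM · Technique – LANCE TR-FRET, Eu antibody, ULight-streptavidin, EDTA, ex 340 nm, em 618/671 nm · Medium – HEPES buffer, pH 7.5, plus ascorbate · Incubation – enzyme reaction 30 min, then detection 60 min, both room temperature · Reagent – H3K9me3 peptide with Fe(II)/2OG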
# T cruzi growth-1: inhibitors of T. cruzi proliferation; 77,000 compounds, 5.9% hits; T. cruzi beta-gal in NIH3T3, GalScreen luminescence, 90 h; inhibition, % at 8.34 µM;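 active = mean inhibition above about 93%, with at least 55% of replicates each passing it, limit read from the data, passing the limit was not always enough; inconclusive = only one of those two conditions holds; inactive = neither condition holds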
# IDH1 mut inh: IDH1 R132H (human) inhibition. inhibition, % at 10 µM. O75874. 70,000 compounds, 0.18% hits. IDH1 R132H reductase, diaphorase/resazurin fluorescence, 60 min; in the data active = inhibition above about 34%; inconclusive = no clear call, values can overlap the other calls; inactive = below about 11%;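 also: 0% = DMSO and 100% = no enzyme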
# T cruzi growth-2: inhibitors of T. cruzi proliferation | shares compounds with T cruzi growth-1 | T. cruzi beta-gal in NIH3T3, GalScreen luminescence, 90 h | inhibition, % at 8.35 µM | 5,600 compounds, 72% hits;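 active = mean replicate inhibition above about 95% and at least 55% of replicates individually reaching it, limit read from the data; inconclusive = only one of the two criteria is met; inactive = neither criterion is met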
# T cruzi growth-3: inhibitors of T. cruzi proliferation; inhibition, % at 2.09 µM; T. cruzi beta-gal in NIH3T3, GalScreen luminescence, 90 h; shares compounds with T cruzi growth-1; 5,600 compounds, 21% hits; AID 651740;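 active = mean inhibition above about 95%, with at least 55% of replicates also reaching it, limit read from the data; inconclusive = meets just one of the two conditions; inactive = meets neither condition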;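 also: plate controls were neutral control median for no effect and positive control median for full effect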
# 3T3 cytotox: cytotoxicity in mouse NIH/3T3 fibroblasts; shares compounds with T cruzi growth-1; NIH/3T3 viability, CellTiter-Glo ATP luminescence, 90 h; cytotoxicity (signal decrease), % at 8.35 µM; 5,600 compounds, 14% hits; AID 651742;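 active = mean signal decrease across replicates above about 35% based on untreated-well scatter, with enough replicates individually passing, limit read from the data; inconclusive = no rule stated though some were filed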;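 also: 0% = median of neutral control wells and 100% = median of positive control wells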
# NIH3T3 tox 2: kills mouse NIH/3T3 fibroblasts; shares compounds with T cruzi growth-1; AID 651744; 5,600 compounds, 56% hits; NIH/3T3 viability, CellTiter-Glo ATP luminescence, 90 h; inhibition, % at 24.9 µM;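 active = mean loss of cell viability signal at or above a set limit, and enough replicates individually reaching it; inconclusive = meets only the mean limit or only the replicate share; inactive = meets neither condition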;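 also: 0% = median of neutral control wells and 100% = median of positive control wells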
# * = called active by the depositor; ? = inconclusive; / = no result given.
SMILES,GASC1 inh,T cruzi growth-1,IDH1 mut inh,T cruzi growth-2,T cruzi growth-3,3T3 cytotox,NIH3T3 tox 2
COc1ccc(CN(C)C[C@H]2OCCCC[C@H](C)Oc3ccc(NC(=O)Nc4ccc(OC)cc4)cc3C(=O)N([C@@H](C)CO)C[C@@H]2C)cc1,1,110*,0,112*,63,15,104*
C[C@@H]1CCCCO[C@@H](CN(C)S(=O)(=O)c2ccc(F)cc2)[C@@H](C)CN([C@H](C)CO)C(=O)c2cc(NS(=O)(=O)c3ccc(Cl)cc3)ccc2O1,1,88,7,/,/,/,/
COC(=O)c1c(NC(=O)COc2cccc(Cl)c2)sc2c1CCC2,/,/,2,/,/,/,/
C[C@H]1CN([C@@H](C)CO)C(=O)c2cc(C3=CCCC3)cnc2O[C@@H]1CN(C)C(=O)Nc1ccc(F)cc1,1,/,/,/,/,/,/
CCC(=O)Nc1ccc2nc(SCc3ccccc3C#N)sc2c1,/,/,0,/,/,/,/
N#Cc1c(NC(=O)Cn2cnc3ccccc3c2=O)sc2c1CCC2,/,/,0,/,/,/,/
N#Cc1cccc(-c2ccc([C@H]3[C@H](CO)N4CCCCN(C(=O)Nc5ccccc5)C[C@@H]34)cc2)c1,-1,99*,/,110*,64,46*,106*
CCc1ccccc1NC(=O)CSc1nnc(-c2cccc(C)c2)n1C,/,/,0,/,/,/,/
O=C(COc1ccc(I)cc1)Nc1cccnc1,/,/,0,/,/,/,/
CCc1cc(C(=O)OC)c(NC(=O)c2cc(-c3ccccn3)nc3ccc(Cl)cc23)s1,/,/,-1,/,/,/,/
COc1ccc(Br)cc1/C=N/NC(=O)CCCCCC(=O)Nc1ccccc1O,/,/,0,/,/,/,/
O=C(Nc1cccc(F)c1)N[C@H]1CC[C@@H](CCNS(=O)(=O)c2cccc(Cl)c2)O[C@@H]1CO,-3,16,0,/,/,/,/
C[C@@H]1CN([C@H](C)CO)C(=O)c2cccc(NC(=O)Nc3cccc4ccccc34)c2O[C@H]1CN(C)C(=O)Nc1ccc(F)cc1,0,99*,-1,103*,60,5,21
C[C@H](CO)N1C[C@H](C)[C@H](CN(C)C(=O)Nc2ccc3c(c2)OCO3)OCCCC[C@H](C)Oc2ccc(NS(=O)(=O)c3ccc(Cl)cc3)cc2C1=O,0,97*,/,113*,57,-23,-26
COc1ccc(C)cc1NC(=O)c1ccc(OCC(=O)Nc2cccc(C(F)(F)F)c2)cc1,/,/,0,/,/,/,/
COc1cc(C)c(S(=O)(=O)NCCc2c(C)[nH]c3ccccc23)cc1C,/,/,-1,/,/,/,/
CO[C@H]1CN(C)C(=O)c2ccc(NC(=O)C3CC3)cc2OC[C@H](C)N(C(C)=O)C[C@H]1C,9,11,0,/,/,/,/
C[C@@H]1CN([C@@H](C)CO)C(=O)Cc2cc(NC(=O)Cc3cn(C)c4ccccc34)ccc2O[C@@H]1CN(C)Cc1ccccc1,-1,95,-3,/,/,/,/
CN1c2ccc(C#Cc3cccnc3)cc2[C@@H]2[C@@H](CCN2S(=O)(=O)c2ccc(F)cc2)[C@H]1CO,-2,85,/,/,/,/,/
O=C(Nc1ccccc1)N1CCCCN2[C@H](CO)[C@@H](c3ccc(-c4ccncc4)cc3)[C@@H]2C1,-1,71,/,/,/,/,/
N#C[C@@H]1[C@@H](c2ccc(C3=CCCCC3)cc2)[C@@H](CO)N1S(=O)(=O)c1ccccc1,2,96*,/,102*,56,55*,60*
Cc1ccc(-c2ccc3c(c2)O[C@H](CN(C)C(=O)NC(C)C)[C@@H](C)CN([C@H](C)CO)S3(=O)=O)cc1,-3,47,-9,/,/,/,/
Cc1c(Br)c([N+](=O)[O-])nn1CC(=O)Nc1cccc(C(F)(F)F)c1,/,/,0,/,/,/,/
C[C@@H]1CN([C@H](C)CO)C(=O)c2cc(N(C)C)ccc2O[C@@H](C)CCCCO[C@@H]1CN(C)Cc1ccc(C(F)(F)F)cc1,-4,?,/,109*,88,18,107*
COc1ccc(-c2ccc([C@@H]3[C@@H](C#N)N(C(=O)C4CC4)[C@H]3CO)cc2)cc1,-1,80,/,/,/,/,/
C[C@@H]1CCCCO[C@@H](CN(C)C(=O)Nc2ccc3c(c2)OCO3)[C@@H](C)CN([C@@H](C)CO)C(=O)c2cc(NC(=O)Nc3cccc4ccccc34)ccc2O1,-1,/,0,/,/,/,/
O=C(C1CCC1)N1CCCCN2[C@H](CO)[C@@H](c3ccc(-c4cccc(F)c4)cc3)[C@H]2C1,/,37,/,/,/,/,/
C[C@H]1CN([C@@H](C)CO)C(=O)c2cc(C#Cc3ccccn3)cnc2O[C@H]1CN(C)Cc1ccccc1,3,55,0,/,/,/,/
